{
  "source": "ChEMBL document CHEMBL2163322",
  "about": "“Identification of small molecule inhibitors of the HIV-1 nucleocapsid-stem-loop 3 RNA complex” (J Med Chem, 2012)",
  "key": {"Nucleic Acid [1]": {"molecular_target": "Nucleic Acid", "test": "Binding affinity to double stranded RNA by fluorescence spectrometry", "format": "nucleic-acid assay", "conditions": "for pKd: read-out: Kd(app)", "outline": "(§1)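 Fluorescence titration of 5′-fluorescein-labeled RNA (25 nM) in 10 mM Tris-HCl pH 7.4, 25 mM NaCl at 25 °C. Ligand is added stepwise until the signal plateaus, with 3–5 min equilibration per addition. Excitation is 490 nm; emission at 517 nm is used. Fraction bound is fit to a 1:1 model, or a 2:1 cooperative model for one ligand, to give apparent KD. Fluorescein-only and DMSO controls are run. SD is from at least three measurements.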"}, "Nucleic Acid [2]": {"molecular_target": "Nucleic Acid", "test": "Binding affinity to single stranded RNA by fluorescence spectrometry", "format": "nucleic-acid assay", "conditions": "for pKd: read-out: Kd(app)", "outline": "as §1"}, "Nucleic Acid [3]": {"molecular_target": "Nucleic Acid", "test": "Binding affinity to HIV 1 fluorescein-labeled SL3 RNA by fluorescence spectrometry", "format": "nucleic-acid assay, Human immunodeficiency virus 1", "conditions": "for pKd: read-out: Kd(app); for Activity: Human immunodeficiency virus 1", "outline": "as §1"}, "Nucleic Acid [4]": {"system": "Nucleic Acid", "test": "Selectivity ratio of Kd for single stranded RNA to Kd for HIV 1 SL3 RNA", "format": "nucleic-acid assay"}, "Nucleic Acid [5]": {"system": "Nucleic Acid", "test": "Selectivity ratio of Kd for double stranded RNA to Kd for HIV 1 SL3 RNA", "format": "nucleic-acid assay"}, "Nucleic Acid [6]": {"molecular_target": "Nucleic Acid", "test": "Binding affinity to HIV 1 SL3 RNA by ITC analysis", "format": "nucleic-acid assay, Human immunodeficiency virus 1", "conditions": "read-out: Kd(app)", "outline": "(§2)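 Isothermal titration calorimetry at 25 °C. Ligand at 1 mM is injected in 10 μL aliquots into 20 μM RNA. Both are in 10 mM sodium phosphate pH 7.4 with 10% DMSO. Injections last 24 s and are spaced 240 s apart. Heats are corrected with ligand-into-buffer controls. KD values come from a sequential two-site binding fit to heat versus ligand:RNA molar ratio. SD is from two measurements.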"}, "Nucleic Acid [7]": {"molecular_target": "Nucleic Acid", "test": "Binding affinity to double stranded RNA by ITC analysis", "format": "nucleic-acid assay", "conditions": "read-out: Kd(app)", "outline": "as §2"}, "Nucleic Acid [8]": {"molecular_target": "Nucleic Acid", "test": "Binding affinity to double stranded RNA assessed as second binding dissociation constant by ITC analysis", "format": "nucleic-acid assay", "conditions": "read-out: Kd(app)", "outline": "as §2"}, "Nucleic Acid [9]": {"molecular_target": "Nucleic Acid", "test": "Binding affinity to single stranded RNA assessed as second binding dissociation constant by ITC analysis", "format": "nucleic-acid assay", "conditions": "read-out: Kd(app)", "outline": "as §2"}, "Nucleic Acid [10]": {"molecular_target": "Nucleic Acid", "test": "Binding affinity to single stranded RNA by ITC analysis", "format": "nucleic-acid assay", "conditions": "read-out: Kd(app)", "outline": "as §2"}, "Nucleic Acid [11]": {"molecular_target": "Nucleic Acid", "test": "Destabilization of HIV1 [32P]-labeled SL3 RNA-NCp complex assessed as displacement of NCp from SL3 RNA after 1 hr by electrophoretic gel mobility shift assay", "format": "nucleic-acid assay, Human immunodeficiency virus 1", "conditions": "for pKi: read-out: Ki(app)", "outline": "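Gel shift assay. Ligand is then added at rising concentrations for another 1 h. Samples are run on a 6% native gel at 4 °C. IC50 comes from a Hill fit of bound-RNA counts. Ki = IC50/(1+[PT]/KD). SD is from at least three experiments.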"}, "Nucleic Acid [12]": {"molecular_target": "Nucleic Acid", "test": "Binding affinity to HIV 1 SL3 RNA assessed as second binding dissociation constant by ITC analysis", "format": "nucleic-acid assay, Human immunodeficiency virus 1", "conditions": "read-out: Kd(app)", "outline": "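ITC at 25 °C: ligand (1 mM) in 10 mM sodium phosphate pH 7.4 with 10% DMSO injected in 10 μL aliquots into 20 μM SL3 RNA in the same buffer. Injections lasted 24 s at 240 s spacing. Heats of ligand-into-buffer titrations were subtracted. Heat versus ligand:RNA molar ratio was fit to a sequential two-site model, with the second KD taken from the second site. Two measurements.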"}, "Nucleic Acid [13]": {"system": "Nucleic Acid", "test": "Inhibition of HIV1 [32P]-labeled SL3 RNA interaction with NCp at 1mM after 1 hr by electrophoretic gel mobility shift assay", "format": "nucleic-acid assay", "conditions": "Human immunodeficiency virus 1", "outline": "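Screen for single-point inhibition. Ligand is added at a final 1 mM to a preformed NCp7–SL3 RNA complex and incubated 1 h. Bound and free RNA are then resolved by gel mobility shift assay.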"}},
  "note": "pIC50, pKd, pKi: −log10 of the molar value. Activity calls are given as the source filed them. No cut-off for these calls is given here.",
  "data": [
    {"smiles": "O=[N+]([O-])c1ccc(SCCO)c2ncccc12", "values": [
      {"measurement": "pKd", "setting": "Nucleic Acid [1]", "result": "< 2.96"},
      {"measurement": "pKd", "setting": "Nucleic Acid [2]", "result": "< 3.22"},
      {"measurement": "pKd", "setting": "Nucleic Acid [3]", "result": 4.05},
      {"measurement": "Selectivity ratio", "setting": "Nucleic Acid [4]", "result": "> 7"},
      {"measurement": "Selectivity ratio", "setting": "Nucleic Acid [5]", "result": "> 12"}
    ]},
    {"smiles": "Cc1cccn2c(=O)c3cc(C(=O)NCCN4CCOCC4)c(=N)n(Cc4cccnc4)c3nc12", "values": [
      {"measurement": "pKd", "setting": "Nucleic Acid [1]", "result": 5.08},
      {"measurement": "pKd", "setting": "Nucleic Acid [2]", "result": 4.93},
      {"measurement": "pKd", "setting": "Nucleic Acid [3]", "result": 5.30}
    ]},
    {"smiles": "Cc1cccn2c(=O)c3cc(C(=O)N4CCN(C)CC4)c(=N)n(CC4CCCO4)c3nc12", "note": "(centres undefined)", "values": [
      {"measurement": "pKd", "setting": "Nucleic Acid [6]", "result": 4.84},
      {"measurement": "pKd", "setting": "Nucleic Acid [7]", "result": 3.72},
      {"measurement": "pKd", "setting": "Nucleic Acid [3]", "result": 5.00},
      {"measurement": "pKd", "setting": "Nucleic Acid [8]", "result": 2.62},
      {"measurement": "pKd", "setting": "Nucleic Acid [9]", "result": 1.92},
      {"measurement": "Selectivity ratio", "setting": "Nucleic Acid [4]", "result": 19},
      {"measurement": "pKd", "setting": "Nucleic Acid [10]", "result": 3.55},
      {"measurement": "Selectivity ratio", "setting": "Nucleic Acid [5]", "result": 13}
    ]},
    {"smiles": "O=C(Cc1ccccc1)Nc1ccc(N2CCCC2)cc1", "values": [
      {"measurement": "Activity", "setting": "Nucleic Acid [3]", "result": "inactive"}
    ]},
    {"smiles": "COc1ccc(N/C(S)=N/CCCn2ccnc2)cc1", "values": [
      {"measurement": "Activity", "setting": "Nucleic Acid [3]", "result": "inactive"}
    ]},
    {"smiles": "CC1CCN(c2ccc(N)cc2)CC1", "values": [
      {"measurement": "Activity", "setting": "Nucleic Acid [1]", "result": "Active"},
      {"measurement": "Activity", "setting": "Nucleic Acid [2]", "result": "Active"},
      {"measurement": "pKd", "setting": "Nucleic Acid [3]", "result": 4.36}
    ]},
    {"smiles": "Nc1ccccc1NCCOc1ccccc1", "values": [
      {"measurement": "Activity", "setting": "Nucleic Acid [1]", "result": "Active"},
      {"measurement": "Activity", "setting": "Nucleic Acid [2]", "result": "Active"},
      {"measurement": "pKd", "setting": "Nucleic Acid [3]", "result": 4.29}
    ]},
    {"smiles": "COc1ccc(NCc2ccc([N+](=O)[O-])s2)cc1OC", "values": [
      {"measurement": "pKd", "setting": "Nucleic Acid [1]", "result": 5.08},
      {"measurement": "pKd", "setting": "Nucleic Acid [2]", "result": 4.85},
      {"measurement": "pKd", "setting": "Nucleic Acid [3]", "result": 4.95}
    ]},
    {"smiles": "CNC(=O)c1cc2c(=O)n3cccc(C)c3nc2n(CCCO)c1=N", "values": [
      {"measurement": "pKd", "setting": "Nucleic Acid [1]", "result": 5.09},
      {"measurement": "pKd", "setting": "Nucleic Acid [2]", "result": 5.02},
      {"measurement": "pKd", "setting": "Nucleic Acid [3]", "result": 5.46}
    ]},
    {"smiles": "N=C1NC(=O)/C(=C\\c2ccc3ccccc3c2)S1", "values": [
      {"measurement": "pKd", "setting": "Nucleic Acid [1]", "result": 4.95},
      {"measurement": "pKd", "setting": "Nucleic Acid [2]", "result": 5.05},
      {"measurement": "pKd", "setting": "Nucleic Acid [3]", "result": 4.96}
    ]},
    {"smiles": "CN1CCN(CCCN2c3ccccc3Sc3ccc(C(F)(F)F)cc32)CC1", "note": "[TRIFLUOPERAZINE]", "values": [
      {"measurement": "pKd", "setting": "Nucleic Acid [1]", "result": 5.66},
      {"measurement": "pKd", "setting": "Nucleic Acid [2]", "result": 5.70},
      {"measurement": "pKd", "setting": "Nucleic Acid [3]", "result": 5.77}
    ]},
    {"smiles": "Cc1cccn2c(=O)c3cc(C(=O)NC(C)c4ccccc4)c(=N)n(CCOCCO)c3nc12", "note": "(centres undefined)", "values": [
      {"measurement": "pKd", "setting": "Nucleic Acid [1]", "result": 5.29},
      {"measurement": "pKd", "setting": "Nucleic Acid [2]", "result": 5.39},
      {"measurement": "pKd", "setting": "Nucleic Acid [3]", "result": 5.35}
    ]},
    {"smiles": "Nc1c(S(=O)(=O)O)cc(Nc2ccc(S(N)(=O)=O)cc2)c2c1C(=O)c1ccccc1C2=O", "values": [
      {"measurement": "pKd", "setting": "Nucleic Acid [6]", "result": 4.96},
      {"measurement": "pIC50", "setting": "Nucleic Acid [11]", "result": 4.15},
      {"measurement": "pKi", "setting": "Nucleic Acid [11]", "result": 4.70},
      {"measurement": "pKd", "setting": "Nucleic Acid [12]", "result": 1.96}
    ]},
    {"smiles": "O=C(NC(=S)Nc1ccc(N2CCCC2)cc1)c1ccccc1[N+](=O)[O-]", "values": [
      {"measurement": "Activity", "setting": "Nucleic Acid [3]", "result": "inactive"}
    ]},
    {"smiles": "O=C1Oc2ccccc2C(=O)/C1=C/N1C(=O)N/C(=C\\c2ccccc2O)C1=O", "values": [
      {"measurement": "inhibition", "setting": "Nucleic Acid [13]", "result": "Active"},
      {"measurement": "pIC50", "setting": "Nucleic Acid [11]", "result": 3.47},
      {"measurement": "pKi", "setting": "Nucleic Acid [11]", "result": 3.96}
    ]},
    {"smiles": "O=C(NN=Cc1ccc(Br)cc1)c1cc[n+](Cc2ccccc2)cc1", "values": [
      {"measurement": "Activity", "setting": "Nucleic Acid [1]", "result": "Active"},
      {"measurement": "Activity", "setting": "Nucleic Acid [2]", "result": "Active"},
      {"measurement": "pKd", "setting": "Nucleic Acid [3]", "result": 4.48}
    ]},
    {"smiles": "Nc1c(S(=O)(=O)O)cc(Nc2cccc(S(N)(=O)=O)c2)c2c1C(=O)c1ccccc1C2=O", "values": [
      {"measurement": "inhibition", "setting": "Nucleic Acid [13]", "result": "Active"}
    ]},
    {"smiles": "O=C1NC(=S)NC(=O)C1=Cc1cn(-c2ccccc2)nc1-c1cc2c(ccc3ccccc32)oc1=O", "values": [
      {"measurement": "pKd", "setting": "Nucleic Acid [6]", "result": 4.17},
      {"measurement": "pIC50", "setting": "Nucleic Acid [11]", "result": 3.91},
      {"measurement": "pKi", "setting": "Nucleic Acid [11]", "result": 4.40},
      {"measurement": "pKd", "setting": "Nucleic Acid [12]", "result": 3.31}
    ]},
    {"smiles": "O=C(C[n+]1cccc(C(=O)N/N=C/c2ccc(Br)cc2)c1)c1ccccc1", "values": [
      {"measurement": "Activity", "setting": "Nucleic Acid [3]", "result": "inactive"}
    ]},
    {"smiles": "O=C1c2ccccc2C(=O)c2c(NCCO)ccc(NCCO)c21", "values": [
      {"measurement": "pKd", "setting": "Nucleic Acid [1]", "result": 5.49},
      {"measurement": "pKd", "setting": "Nucleic Acid [2]", "result": 5.66},
      {"measurement": "pKd", "setting": "Nucleic Acid [3]", "result": 5.96},
      {"measurement": "pIC50", "setting": "Nucleic Acid [11]", "result": 3.15},
      {"measurement": "pKi", "setting": "Nucleic Acid [11]", "result": 3.70}
    ]},
    {"smiles": "O=C1NC(=S)N/C1=C/c1ccc2ccccc2c1", "values": [
      {"measurement": "pKd", "setting": "Nucleic Acid [1]", "result": 4.92},
      {"measurement": "pKd", "setting": "Nucleic Acid [2]", "result": 5.12},
      {"measurement": "pKd", "setting": "Nucleic Acid [3]", "result": 4.88}
    ]}
  ]
}
